ChEMBL document CHEMBL4387708, “Enhancement of Benzothiazoles as Pteridine Reductase-1 Inhibitors for the Treatment of Trypanosomatidic Infections” (J Med Chem, 2019)
≈ marks a conversion by molar mass, not a printed value. Calls of active or inactive are those of the source. The rule behind the calls is not given here.

Assays:
Cytochrome P450 1A2 = molecular target: T1, Cytochrome P450 1A2 (Homo sapiens, UniProt P05177); assay: Inhibition of human CYP1A2 expressed in baculovirus infected insect cells using beetle D-luciferin as substrate preincubated for 30 mins followed by NADPH addition and measured after 30 mins by CYP450-Glo assay
T1 sequence (P05177 whole entry): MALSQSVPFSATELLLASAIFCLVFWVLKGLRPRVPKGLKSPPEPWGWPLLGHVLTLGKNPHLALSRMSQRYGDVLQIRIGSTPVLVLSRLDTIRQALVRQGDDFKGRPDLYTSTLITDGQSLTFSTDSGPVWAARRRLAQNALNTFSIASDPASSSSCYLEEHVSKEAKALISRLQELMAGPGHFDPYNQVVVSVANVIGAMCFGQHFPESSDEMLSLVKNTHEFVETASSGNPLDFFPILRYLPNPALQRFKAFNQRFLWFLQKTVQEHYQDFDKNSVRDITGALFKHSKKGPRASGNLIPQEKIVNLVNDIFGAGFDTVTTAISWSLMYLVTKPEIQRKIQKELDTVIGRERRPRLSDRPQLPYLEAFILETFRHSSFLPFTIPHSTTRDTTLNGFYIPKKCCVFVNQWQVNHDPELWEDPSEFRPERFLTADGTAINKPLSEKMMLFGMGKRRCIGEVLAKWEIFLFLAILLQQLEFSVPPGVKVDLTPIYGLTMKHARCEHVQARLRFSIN

[1] = Thermodynamic solubility of the compound in phosphate buffered saline/50%DMSO after 24 hrs by spectrophotometric method; format: physicochemical; settings: read-out: Therm_solubility
Summary of the method: (§1)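 Over-saturated suspensions (theoretical maximum 100 µg/mL) in water, PBS, PBS + 10% DMSO or PBS + 50% DMSO were stirred at 1200 rpm for 24 h at 25 °C. They were filtered at 0.2 µm and diluted 1:1 with ACN. Concentration was quantified by UV using a molar extinction coefficient determined at 340 nm.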

[2] = molecular target: Voltage-gated inwardly rectifying potassium channel KCNH2 (Homo sapiens, UniProt Q12809); assay: Displacement of Tracer Red from human ERG by fluorescence polarization assay
[3] = Cytotoxicity against human U2OS cells assessed as reduction in cell number; format: cell-based
Pteridine reductase 1 = molecular target: T2, Pteridine reductase 1 (Leishmania major, UniProt Q01782); assay: Inhibition of Leishmania major pteridine reductase 1 using di-hydrobiopterine as substrate in presence of NADPH; settings: read-out: IC50
T2 sequence (Q01782 whole entry): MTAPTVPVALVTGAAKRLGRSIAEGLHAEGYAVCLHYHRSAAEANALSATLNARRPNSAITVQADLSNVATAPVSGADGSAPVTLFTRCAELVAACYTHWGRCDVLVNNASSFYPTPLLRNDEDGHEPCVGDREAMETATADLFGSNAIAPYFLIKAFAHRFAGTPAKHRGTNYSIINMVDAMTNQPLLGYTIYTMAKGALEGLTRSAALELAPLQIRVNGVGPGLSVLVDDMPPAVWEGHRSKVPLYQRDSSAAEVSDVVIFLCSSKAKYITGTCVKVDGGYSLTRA
Summary of the method: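 Photometric PTR1 assay with NADPH and dihydrobiopterin substrate. H₄B formation is coupled non-enzymatically to cytochrome c reduction, read as signal increase at 550 nm.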

Cytochrome P450 2D6 = Cytochrome P450 2D6 (Homo sapiens, UniProt P10635); assay: Inhibition of human CYP2D6 expressed in baculovirus infected insect cells using beetle D-luciferin as substrate preincubated for 30 mins followed by NADPH addition and measured after 30 mins by CYP450-Glo assay
[4] = system: Trypanosoma brucei brucei; assay: Antitrypanosomal activity against red-shifted luciferase expressing Trypanosoma brucei brucei GVR35 infected in BALB/c mouse assessed as reduction in parasite infection at 40 mg/kg, po administered twice a day as suspension in hydroxypropyl-beta-cyclodextrin solution by bioluminescence assay; format: functional, organism-based
Summary of the method: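 T. b. brucei GVR35 (luciferase-expressing) was given IP to BALB/c mice as blood carrying 1 x 10⁵ parasites from a donor mouse at first-peak parasitemia; controls received PBS. Compound was given orally as a suspension in (2-hydroxypropyl)-β-cyclodextrin solution at 40 mg/kg twice daily. […] Parasite load was read by bioluminescence imaging after subcutaneous D-luciferin under isoflurane, as total flux per ROI.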

[5] = AUC in BALB/c mouse at 20 mg/kg, po by LC-MS analysis; format: ADME, organism-based; settings: in vivo
Summary of the method: (§2)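 Snapshot PK in healthy BALB/c mice. Free compound given in 8% DMSO at 1 mg/kg IV or 20 mg/kg per os; for the formulated arm it was solubilized with hydroxypropyl-β-cyclodextrin (50%) and given at 20 mg/kg per os. Plasma levels were quantified by LC-MS on a C18 column with triple-quadrupole ESI detection in positive ion mode.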

[6] = Thermodynamic solubility of the compound in pure water after 24 hrs by spectrophotometric method; format: physicochemical; settings: read-out: Therm_solubility; summary of the method: as §1
[7] = Thermodynamic solubility of the compound in phosphate buffered saline after 24 hrs by spectrophotometric method; format: physicochemical; settings: read-out: Therm_solubility; summary of the method: as §1
[8] = Cmax in BALB/c mouse at 20 mg/kg, po co-formulated with hydroxypropyl-beta-cyclodextrin by LC-MS analysis; format: ADME, organism-based; set-up: dose 20 mg/kg, route oral; settings: in vivo; summary of the method: as §2
[9] = Half-life in BALB/c mouse at 1 mg/kg, iv by LC-MS analysis; format: ADME, organism-based; settings: in vivo; summary of the method: as §2
[10] = Cytotoxicity against human A549 cells after 48 hrs by Celltiter-glo assay; format: cell-based
CYP2D6 = assay: Selectivity index ratio of IC50 for CYP2D6 (unknown origin) to EC50 for growth inhibition of Trypanosoma brucei bloodstream forms; format: toxicity; settings: read-out: Ratio IC50/EC50
[11] = Cmax in BALB/c mouse at 1 mg/kg, iv by LC-MS analysis; format: ADME, organism-based; set-up: dose 1 mg/kg, route intravenous; settings: in vivo; summary of the method: as §2
Cytochrome P450 2C19 = Cytochrome P450 2C19 (Homo sapiens, UniProt P33261); assay: Inhibition of human CYP2C19 expressed in baculovirus infected insect cells using beetle D-luciferin as substrate preincubated for 30 mins followed by NADPH addition and measured after 30 mins by CYP450-Glo assay
[12] = Selectivity ratio of IC50 for Leishmania major pteridine reductase 1 to IC50 for N-terminal His-tagged Trypanosoma brucei pteridine reductase 1
[13] = AUC in BALB/c mouse at 20 mg/kg, po co-formulated with hydroxypropyl-beta-cyclodextrin by LC-MS analysis; format: ADME, organism-based; settings: in vivo; summary of the method: as §2
[14] = Selectivity index ratio of IC50 for mitochondrial toxicity in human 786-O cells to EC50 for growth inhibition of Trypanosoma brucei bloodstream forms; format: cell-based; settings: read-out: Ratio IC50/EC50

Sequence of Voltage-gated inwardly rectifying potassium channel KCNH2 (Q12809 whole entry): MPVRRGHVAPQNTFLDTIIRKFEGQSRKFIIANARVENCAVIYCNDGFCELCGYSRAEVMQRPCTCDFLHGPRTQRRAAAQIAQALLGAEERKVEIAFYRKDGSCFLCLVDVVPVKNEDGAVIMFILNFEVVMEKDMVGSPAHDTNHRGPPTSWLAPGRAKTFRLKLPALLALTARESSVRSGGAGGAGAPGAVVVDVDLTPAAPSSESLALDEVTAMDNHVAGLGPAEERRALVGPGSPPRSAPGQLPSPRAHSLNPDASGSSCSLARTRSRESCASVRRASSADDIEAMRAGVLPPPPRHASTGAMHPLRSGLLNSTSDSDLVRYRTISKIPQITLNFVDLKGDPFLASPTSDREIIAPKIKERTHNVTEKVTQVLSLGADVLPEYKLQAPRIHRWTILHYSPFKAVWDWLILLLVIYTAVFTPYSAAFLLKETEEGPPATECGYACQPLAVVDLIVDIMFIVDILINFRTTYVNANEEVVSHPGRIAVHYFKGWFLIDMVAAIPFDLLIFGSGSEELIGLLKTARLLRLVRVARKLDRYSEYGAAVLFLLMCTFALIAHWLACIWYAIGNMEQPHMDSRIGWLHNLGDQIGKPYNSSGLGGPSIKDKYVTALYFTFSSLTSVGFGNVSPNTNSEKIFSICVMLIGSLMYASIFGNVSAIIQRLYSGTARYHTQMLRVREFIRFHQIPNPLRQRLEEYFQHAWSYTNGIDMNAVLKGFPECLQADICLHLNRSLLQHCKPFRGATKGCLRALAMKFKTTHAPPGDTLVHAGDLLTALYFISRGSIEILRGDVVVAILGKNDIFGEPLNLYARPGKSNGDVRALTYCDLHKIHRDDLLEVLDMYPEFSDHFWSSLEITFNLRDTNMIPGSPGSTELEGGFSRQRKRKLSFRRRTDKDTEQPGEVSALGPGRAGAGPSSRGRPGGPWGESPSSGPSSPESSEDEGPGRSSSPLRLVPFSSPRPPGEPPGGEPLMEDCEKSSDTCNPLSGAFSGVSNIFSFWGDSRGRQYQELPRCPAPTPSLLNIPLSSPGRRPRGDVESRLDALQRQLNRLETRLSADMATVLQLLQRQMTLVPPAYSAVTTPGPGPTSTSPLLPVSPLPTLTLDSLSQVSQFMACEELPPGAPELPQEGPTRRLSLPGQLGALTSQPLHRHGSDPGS
Sequence of Cytochrome P450 2D6 (P10635 whole entry): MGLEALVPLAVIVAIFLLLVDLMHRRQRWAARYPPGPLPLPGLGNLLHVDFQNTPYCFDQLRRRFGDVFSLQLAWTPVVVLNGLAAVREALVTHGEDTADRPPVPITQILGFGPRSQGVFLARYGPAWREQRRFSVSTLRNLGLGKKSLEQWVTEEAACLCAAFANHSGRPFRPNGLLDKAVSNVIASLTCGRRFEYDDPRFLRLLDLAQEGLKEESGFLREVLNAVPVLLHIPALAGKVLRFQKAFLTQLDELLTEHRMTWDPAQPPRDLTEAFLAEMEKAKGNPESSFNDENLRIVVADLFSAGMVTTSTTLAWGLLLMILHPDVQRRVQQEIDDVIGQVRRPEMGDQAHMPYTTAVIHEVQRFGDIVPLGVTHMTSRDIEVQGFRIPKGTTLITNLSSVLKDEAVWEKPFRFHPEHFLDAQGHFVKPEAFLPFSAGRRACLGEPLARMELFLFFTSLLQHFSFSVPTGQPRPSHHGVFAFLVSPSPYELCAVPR
Sequence of Cytochrome P450 2C19 (P33261 whole entry): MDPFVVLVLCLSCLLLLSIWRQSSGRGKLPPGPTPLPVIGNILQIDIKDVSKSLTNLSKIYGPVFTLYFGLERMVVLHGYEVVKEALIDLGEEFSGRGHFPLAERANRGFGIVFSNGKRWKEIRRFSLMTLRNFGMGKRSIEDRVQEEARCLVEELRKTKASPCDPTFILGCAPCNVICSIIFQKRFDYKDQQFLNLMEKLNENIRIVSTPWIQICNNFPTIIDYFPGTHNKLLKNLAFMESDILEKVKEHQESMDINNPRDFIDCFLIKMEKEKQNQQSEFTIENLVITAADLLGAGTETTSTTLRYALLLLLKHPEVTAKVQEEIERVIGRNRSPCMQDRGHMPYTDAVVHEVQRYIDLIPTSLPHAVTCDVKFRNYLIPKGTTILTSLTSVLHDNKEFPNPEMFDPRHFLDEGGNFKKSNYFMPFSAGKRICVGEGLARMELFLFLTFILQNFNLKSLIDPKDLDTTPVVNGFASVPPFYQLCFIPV

IC50 (Cytochrome P450 1A2): > 25 µM
solubility thermodynamic at 24 h [1]: > 100 µg/mL
IC50 (Pteridine reductase 1): 61.3 µM
IC50 (Cytochrome P450 2D6): 10 to 25 µM
AUC [5]: 4690 ng·h/mL
solubility thermodynamic at 24 h [6]: 13.1 µg/mL (≈ 46.3 µM)
solubility thermodynamic at 24 h [7]: 10.9 µg/mL (≈ 38.6 µM)
Cmax [8]: 13 µM
half-life [9]: 3.45 h
Cmax [11]: 1630 ng/mL
IC50 (Cytochrome P450 2C19): > 25 µM
Ratio IC50 [12]: 2 to 100
AUC [13]: 7930 ng·h/mL
Structure (SMILES): Nc1nc2ccc(C(=O)NCc3ccccc3)cc2s1
IC50 [2]: > 25 µM
GI50 [3]: > 25 µM
Activity [4]: inactive
GI50 at 48 h [10]: > 25 µM
selectivity ratio (CYP2D6): > 10
selectivity ratio [14]: > 10
